In publication PMC9909812 (ACS Omega, 2023):
Where a SMILES comes first, the peptide text is derived from it. [ ]: non-standard residue; d: D form. The star is where a group is joined. X1 = O=C(O)CN1CCN(CC(=O)O)CCN(CC(=O)NCCN2C(=O)CC(*)C2=O)CCN(CC(=O)O)CC1

Key:
[1] = Biodistribution of ^68Ga-DOTA-RGD in MGC-803 tumor-bearing mice; assay type: in vivo; conditions: BALB/c nude, mouse, tumor (MGC-803 xenograft), iv, 10 MBq, total radioactivity
Procedure, shortened: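 Female BALB/c nude mice (4–5 weeks, SPF) bearing s.c. right-shoulder xenografts of 5 × 10^6 MGC-803 cells in PBS; cells grown in DMEM/10% FBS, 37 °C, 5% CO2. Injected 10 MBq radiotracer (740 MBq/μmol), killed at 60 and 180 min. Blocking by co-injection of excess unlabelled thiol peptide (50 mg/kg), 180 min. Ten tissues weighed and gamma-counted, expressed as %ID/g; n = 3.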

[2] = system: inflamed tissue; test: Biodistribution of ^68Ga-DOTA-BSA in the turpentine oil inflammation model; assay type: in vivo, mice; conditions: 5–10 MBq, mean ± SD, n = 3
Procedure, shortened: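 Inflammation induced by s.c. injection of 30 μL turpentine oil into the right thigh of female mice (4–5 weeks old). Radiolabelled albumin tracer (5–10 MBq; 130 MBq/μmol) injected. Mice killed under anaesthesia at 30 and 60 min post-injection. Inflamed tissue and organs collected, weighed, gamma-counted, and expressed as %ID/g. n = 3, mean ± SD.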

Compound | tissue uptake at 1 h [1] [%ID/g] | tissue uptake at 3 h [1] [%ID/g] | uptake in inflammatory tissues ([2]; 0.5 h after injection) [% ID/g] | uptake in inflammatory tissues ([2]; 1 h after injection) [% ID/g]
N=C(N)NCCC[C@@H]1NC(=O)[C@H](CSC2CC(=O)N(CCNC(=O)CN3CCN(CC(=O)O)CCN(CC(=O)O)CCN(CC(=O)O)CC3)C2=O)NC(=O)[C@H](CCCCN)NC(=O)[C@@H](Cc2ccc(O)cc2)NC(=O)[C@H](CC(=O)O)NC(=O)CNC1=O (stereo partly shown) [^68Ga-DOTA-RGD, metal not drawn] (cyclo(RGD[dY]KC(X1))) | 4.31 ± 0.93 | 8.3 ± 0.92 |  | 
^68Ga-DOTA-BSA: ^68Ga-labeled DOTA-Mal conjugated to DTT-treated bovine serum albumin (HS-BSA) |  |  | 4.32 ± 1.10 | 6.50 ± 0.40
